IDE inh – inhibitors of human insulin-degrading enzyme in cells | P14735 | HEK cells, FAbetaB cleavage, fluorescence polarization | inhibition, % at 5.59 µM | hit rate 0.41% among 320,000;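 active = percent inhibition above the average of all tested compounds plus 3 SD, set per screening campaign, cut at about 16% in these data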;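 note: IDE supplied by intact live HEK cells; FP after avidin binding of uncleaved biotin substrate so inhibition keeps polarization high; 0% = DMSO wells and 100% = 60 µM reference IDE inhibitor Ii1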
TbMetRS inhib – Trypanosoma brucei MetRS inhibition. inhibition, % at 11.9 µM. purified T. brucei MetRS, ATP depletion, Kinase-Glo luminescence. hit rate 0.4% among 360,000. AID 624268;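 active = inhibition above a per-plate cutoff of the control wells' mean inhibition plus 3 SD, cut at about 5.5% in these data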;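 note: 0% = DMSO wells median and 100% = median of wells with control inhibitor compound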
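Material – parasite MetRS enzyme · Medium – HEPES-MgCl2-KCl buffer plus DTT, spermine, BSA, pyrophosphatase · Reagent – ATP, methionine and E. coli bulk tRNA substrates · Times – 15 min enzyme-compound preincubation, 2 h reaction, 10 min detection, 25 °C · Measured by – luminescence of leftover ATP · Evaluation – percent inhibition relative to median high and low control wells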
CSN deneddyl inh – blocks human CSN-mediated cullin deneddylation; Q92905; Purified CSN, SCF-Nedd8-OG deneddylation, fluorescence polarization; inhibition, % at 12.5 µM; hit rate 0.38% among 360,000;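 active = pattern-corrected inhibition above about 35%, with an unprinted fluorescence ratio check between 0.5 and 1.5, limit read from the data, passing the limit was not always enough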;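 note: 0% = enzyme with substrate and 100% = substrate without enzyme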
Target sequence (Q92905 whole entry, looked up, one chain of several): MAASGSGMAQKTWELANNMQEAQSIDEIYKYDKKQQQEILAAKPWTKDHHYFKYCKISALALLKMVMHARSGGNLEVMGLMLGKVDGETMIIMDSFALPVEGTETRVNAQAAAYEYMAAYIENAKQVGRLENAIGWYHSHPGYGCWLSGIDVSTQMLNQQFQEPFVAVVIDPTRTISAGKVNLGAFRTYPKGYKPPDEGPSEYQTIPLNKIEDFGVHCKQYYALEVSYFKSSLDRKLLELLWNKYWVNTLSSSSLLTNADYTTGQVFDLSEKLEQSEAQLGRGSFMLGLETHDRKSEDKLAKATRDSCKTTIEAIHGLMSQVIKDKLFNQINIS
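assay system = purified human Csn5 enzyme expressed in HEK293T cells | amount = 0.24 nM enzyme | buffer or medium = Tris/NaCl/DTT buffer, pH 7.5 | reagent = 10 nM SCFSkp2-Nedd8OG | compound = one concentration, 12.5 µM, 0.25% DMSO | times = 90 min reaction at room temperature | signal = FP | read-out basis = % inhibition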
TPT1 inh – inhibitors of Candida albicans tRNA 2'-phosphotransferase TPT1 | recombinant caTPT1, FP RNA substrate dephosphorylation | inhibition, % at 5 µM | hit rate 0.81% among 300,000 | AID 1962;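 active = inhibition above the mean of all tested compounds plus 3 SD, set per screening campaign, cut at about 24% in these data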;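 note: plate controls were DMSO alone for no effect and ferristatin control at 100 nM for full effect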
IDE act – boosts human insulin-degrading enzyme activity in HEK cells. FAbeta-B cleavage, fluorescence polarization; 0% vehicle, 100% cell-free pure enzyme wells. activation, % at 5.96 µM. hit rate 0.073% among 340,000;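 active = activation above the mean of all tested compounds plus 3 SD, set per screening campaign, cut at about 17% in these data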
HNF4A DNA FP – change in binding of human HNF4 alpha to DNA. HNF4a-FITC DNA binding, fluorescence polarization, 1 h. hit rate 0.3% among 360,000. P41235. activity change, % at 10 µM; in the data active = activity change above about 30%, passing the limit was not always enough
IDE cell inh cf – cellular human IDE inhibition, confirmation | shares compounds with IDE inh | HEK cells, FAbetaB cleavage, fluorescence polarization | inhibition, % at 5.59 µM | hit rate 51% among 1,200 | AID 435028;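 active = mean inhibition across triplicate wells above the cutoff set by the earlier primary insulin-degrading enzyme screen, cut at about 16% in these data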;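 note: 0% = DMSO wells and 100% = 60 µM reference IDE inhibitor Ii1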
HEK293 tox – kills HEK cells in IDE inhibitor counter-screen; shares compounds with IDE inh; HEK293 cytotoxicity, ATP luminescence; inhibition, % at 5.59 µM; hit rate 28% among 1,200; in the data active = inhibition above about 22%;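 note: 0% = vehicle wells and 100% = reference cytotoxic drug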
TbMetRS confirm – Trypanosoma brucei MetRS inhibition confirmed; hit rate 93% among 1,400; T. brucei MetRS enzyme, luminescence (ATP depletion); shares compounds with TbMetRS inhib; inhibition, % at 11.9 µM; in the data active = inhibition above about 7%
Jurkat tox – counter-screen for T. brucei MetRS inhibitors: Jurkat cell cytotoxicity; inhibition, % at 8.3 µM; AID 624413; shares compounds with TbMetRS inhib; Jurkat cells viability, ATP luminescence; hit rate 12% among 1,400; in the data active = inhibition above about 15%;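 note: 0% = vehicle and 100% = reference inhibitor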
Tb MetRS inh FP – inhibits T. brucei methionyl tRNA synthetase in orthogonal FP test | shares compounds with TbMetRS inhib | purified T. brucei MetRS, fluorescence polarization | inhibition, % at 11.9 µM | hit rate 44% among 1,400 | AID 651607; in the data active = inhibition above about 17%;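 note: 0% = vehicle wells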
CSN deneddyl val – Csn5 (human) deneddylation inhibition, single-concentration validation; shares compounds with CSN deneddyl inh; Csn5 deneddylation of SCF-Nedd8OG, fluorescence polarization, 90 min; inhibition, % at 16.6 µM; hit rate 62% among 540; in the data active = inhibition above about 50%;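 note: 0% = DMSO with enzyme and 100% = no enzyme wells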
MMP-2 counter – counter-screen for CSN deneddylation inhibitors: human MMP-2 inhibition. recombinant MMP-2, FRET substrate fluorescence, 60 min. AID 720655. hit rate 33% among 540. shares compounds with CSN deneddyl inh. inhibition, % at 16.6 µM;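 active = corrected plate-normalized z-score of 5 or more, or -5 or less, or inhibition of 15% or more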;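 note: plate controls were DMSO wells with enzyme for no effect and buffer wells lacking MMP-2 for full effect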
Thrombin cntr – blocks bovine thrombin in a CSN deneddylation counter-screen; shares compounds with CSN deneddyl inh; bovine thrombin cleavage of Ub4-pepOG, fluorescence polarization; inhibition, % at 16.6 µM; hit rate 49% among 540; AID 720656;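 active = inhibition at or above a set limit, with a fluorescence interference ratio between 0.5 and a set maximum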
HNF4A confirm – change in binding of human HNF4 alpha to DNA, retest; HNF4A-FITC DNA binding, fluorescence polarization, 1 h; hit rate 99% among 210; shares compounds with HNF4A DNA FP; activity change, % at 12.5 µM; call rule not given here
* hit, by the source's call; . = not tested or not shown. Hits are enriched below; roughly 1.7% of the tested compounds scored in any of these assays.

SMILES	IDE inh	TbMetRS inhib	CSN deneddyl inh	TPT1 inh	IDE act	HNF4A DNA FP	TbMetRS confirm	Jurkat tox	Tb MetRS inh FP	others
Cc1nn(C)c(Sc2ccccn2)c1[N+](=O)[O-]	5	-1	3	0	.	-1	.	.	.
Cc1ccc(N=C2NC(=O)/C(=C\c3ccc(C)s3)S2)cc1	3	0	9	-1	-5	16	.	.	.
Cc1ccc2[nH]c3c(N4CCN(Cc5ccccc5)CC4)ncnc3c2c1	36*	8.1*	8	6	-13	-3	18*	15*	4	IDE cell inh cf=17*;HEK293 tox=41*
O=C(NC1CCCCC1)N1CCC(c2nc3ccc(Cl)cc3[nH]2)CC1	10	7.8*	-3	5	3	1	12*	12	6
COc1ccc(C(=O)O)cc1S(=O)(=O)Nc1ccccc1-c1ccccc1	5	-1	0	-4	4	-2	.	.	.
COCCNc1ncnc2c1[nH]c1ccccc12	18*	59*	3	-1	-13	-3	77*	11	42*	IDE cell inh cf=6;HEK293 tox=18
COc1cc(/C=C2\SC(=S)N(NC(=O)c3ccncc3)C2=O)ccc1O	81*	-1	39*	18	-136	50*	.	.	.	IDE cell inh cf=165*;HEK293 tox=6;CSN deneddyl val=68*;MMP-2 counter=12;Thrombin cntr=38*
c1ccc2[nH]c(CCCCc3nc4ccccc4[nH]3)nc2c1	4	6.4*	-3	-2	1	-1	16*	1	12
CC(Sc1ccc(S(=O)(=O)N2CCN(C)CC2)cn1)C(=O)NC1(C#N)CCCCC1 (stereo not given)	.	0	-3	.	2	4	.	.	.
c1ccc2c(c1)CCN(c1ncnc3c1[nH]c1ccccc13)C2	21*	13*	1	0	-25	-1	9.1*	46*	10	IDE cell inh cf=17*;HEK293 tox=80*
COc1ccc(-n2c(SC)nnc2-c2c[nH]c3ccccc23)cc1	2	1	1	-1	6	8	.	.	.
COc1ccc(OCc2cc(C(=O)NCc3nc(C)cs3)no2)c(Cl)c1	2	6.2*	-2	-3	-4	-4	29*	1	21*
Cn1c(Cc2ccc3c(c2)OCO3)nnc1SCC(=O)NC1CCCC1	4	.	.	-1	.	.	.	.	.
O=C(Nc1cccc(Cl)c1)c1ccc(-n2cncn2)c([N+](=O)[O-])c1	7	42*	-4	6	-6	0	66*	4	37*
CCOc1ccc(S(=O)(=O)N2CCN(C(=O)c3cc(C4CC4)nn3-c3ccccc3)CC2)cc1	.	0	2	.	3	3	.	.	.
CCN1C(=O)C(CC(=O)Nc2ccc(OC)cc2)N(CCc2ccc(F)cc2)C1=S (stereo not given)	-1	39*	5	2	1	-2	46*	9	33*
O=C(CNC(=O)c1ccc(Cl)cc1Cl)Nc1ccc(F)cc1	-6	10*	-5	-2	-3	-1	27*	-1	14
O=C(NCc1nc2ccccc2[nH]1)C1=C[C@H](c2ccccc2)C[C@H](OCCCCO)O1	-2	39*	0	-4	1	2	74*	-5	45*
O=C(NC1CCN(Cc2ccccc2)CC1)c1ccccc1OCc1ccccc1Cl	1	0	6	-1	5	1	.	.	.
NC(=O)c1cc[n+](CC(=O)NC(=O)Nc2ccccc2)cc1	8	0	3	.	2	3	.	.	.
COc1ccc(Br)cc1CSC(=N)N	2	11*	-4	-2	7	0	2	9	2
COc1cccc(N2CCN(c3ncnc4c3[nH]c3ccc(F)cc34)CC2C)c1 (stereo not given)	38*	8.5*	4	-2	-12	0	12*	95*	14	IDE cell inh cf=28*;HEK293 tox=122*
Cc1[nH]c2ccccc2c(=O)c1CN1CCCCC1	-4	0	-5	4	9	-4	.	.	.
O=C(Nc1ccccc1N1CCCCC1)c1ccccc1F	-5	0	-8	-5	3	2	.	.	.
CC(C)CN(C(=O)CN1CCN(c2ccccc2F)CC1)c1c(N)n(CC(C)C)c(=O)[nH]c1=O	2	-1	-10	-1	2	-1	.	.	.
SMILES	IDE inh	TbMetRS inhib	CSN deneddyl inh	TPT1 inh	IDE act	HNF4A DNA FP	TbMetRS confirm	Jurkat tox	Tb MetRS inh FP	others
O=C(C[n+]1ccc(C(=O)NCc2ccccc2)cc1)c1ccc(Cl)cc1	4	0	5	1	2	0	.	.	.
COc1ccc(CCNC(=O)c2ccccc2NC(=O)C2=C(C)OCCS2)cc1OC	4	1	0	-2	4	1	.	.	.
OC1(c2cccc(C(F)(F)F)c2)CCN(c2ncnc3c2[nH]c2ccccc23)CC1	19*	6.1*	4	2	-10	2	14*	16*	9	IDE cell inh cf=7;HEK293 tox=35*
CC(=O)C1=CCC(c2ccc(C)o2)N(S(=O)(=O)c2ccc(C)cc2)C1 (stereo not given)	.	0	-3	.	.	-2	.	.	.
CCCOc1cccc(C2C(C(=O)c3cc4ccccc4o3)=C(O)C(=O)N2c2cc(C)on2)c1 (stereo not given)	-3	-1	8	5	6	-5	.	.	.
COc1cc(/C=C(\C#N)c2nc3ccccc3[nH]2)ccc1OC(=O)c1ccco1	114*	0	5	15	-107	38*	.	.	.	IDE cell inh cf=153*;HEK293 tox=12;HNF4A confirm=52*
NS(=O)(=O)c1ccc(CCNC(=O)Nc2ccc(Cl)c(Cl)c2)cc1	1	15*	2	0	4	1	23*	18*	19*

High-throughput results deposited in PubChem BioAssay by several laboratories.
